Values after ≈ are worked out from the molar mass of the structure shown. Active and inactive are the calls of the source. No cut-off for these calls is given here.
Experiments:
[1] = Metabolic stability in rat liver microsomes assessed as compound remaining at 1 uM measured after 30 mins; type: ADME, microsome; conditions: read-out: Stability
[2] = test system: Mycobacterium tuberculosis; assay: Antitubercular activity against Mycobacterium tuberculosis H37Ra infected in THP-1 macrophages measured after 5 days post infection by luciferase reporter gene assay; type: functional; conditions: THP-1, 120 h
How it was run: (§1)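 Firefly luciferase reporter Mtb infected THP-1 cells. Bacterial growth was read by luminescence five days post-infection, and the value was reported as the 50% inhibitory concentration. The assay medium used glucose and glycerol as the carbon source.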

Mus musculus = assay: Dose normalized AUC in mouse at 3 mg/kg, po or 1 mg/kg, iv; type: ADME, organism-based; conditions: in vivo
How it was run: (§2)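 Mouse pharmacokinetics after 3 mg/kg oral or 1 mg/kg intravenous dosing. Clearance is in mL/min/kg. AUC is in μg*h/mL, with oral exposure normalised to the actual dose.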

[3] = Half life in mouse at 3 mg/kg, po or 1 mg/kg, iv; type: ADME, organism-based; conditions: in vivo; how it was run: as §2
[4] = Clearance in mouse at 1 mg/kg, iv; type: ADME, organism-based; conditions: in vivo; how it was run: as §2
[5] = test system: Mycobacterium tuberculosis; assay: Antitubercular activity against Mycobacterium tuberculosis H37Rv BSL3 infected in THP-1 macrophages under anaerobic condition after 5 days post infection by luciferase reporter gene assay; type: functional; conditions: H37Rv BSL3, THP-1, 120 h
[6] = test system: Mycobacterium tuberculosis; assay: Antitubercular activity against Mycobacterium tuberculosis H37Ra BSL2 infected in THP-1 macrophages after 5 days post infection by luciferase reporter gene assay; type: functional; conditions: H37Ra BSL2, THP-1, 120 h; how it was run: as §1
[7] = test system: Mycobacterium tuberculosis; assay: Antitubercular activity against Mycobacterium tuberculosis Erdman BSL3 infected in THP-1 macrophages using middlebrook 7H12 broth media after 5 days post infection by luciferase reporter gene assay; type: functional, Mycobacterium tuberculosis str. Erdman = ATCC 35801; conditions: BSL3, THP-1, 120 h
[8] = test system: Mycobacterium tuberculosis; assay: Antitubercular activity against Mycobacterium tuberculosis H37Rv BSL3 infected in THP-1 macrophages using middlebrook 7H12 broth media after 5 days post infection by luciferase reporter gene assay; type: functional; conditions: H37Rv BSL3, THP-1, 120 h
[9] = test system: Mycobacterium tuberculosis; assay: Antitubercular activity against Mycobacterium tuberculosis Erdman BSL3 infected in THP-1 macrophages using middlebrook 7H9 broth media after 5 days post infection by luciferase reporter gene assay; type: functional, Mycobacterium tuberculosis str. Erdman = ATCC 35801; conditions: BSL3, 120 h
[10] = test system: Mycobacterium tuberculosis; assay: Antitubercular activity against Mycobacterium tuberculosis H37Rv BSL3 infected in THP-1 macrophages using middlebrook 7H9 broth media after 5 days post infection by luciferase reporter gene assay; type: functional; conditions: H37Rv BSL3, THP-1, 120 h
[11] = test system: Mycobacterium tuberculosis; assay: Antitubercular activity against Mycobacterium tuberculosis Erdman BSL3 infected in BALB/c mouse assessed as reduction in colony forming units in lung homogenates at 100 mg/kg administered daily via oral gavage for 5 days per week for 4 weeks; type: functional, organism-based; conditions: Mycobacterium tuberculosis str. Erdman = ATCC 35801
How it was run: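 BALB/c mice were infected intranasally with 10^6 cfu of the Erdman isolate, six mice per group. Dosing was 100 mg/kg daily, 5 days/week, for four weeks. Lung homogenates were plated for cfu. An early-control group was killed at the start of therapy to set the infection load, and a late-control group marked the endpoint and confirmed virulence. Rifampin at 10 mg/kg was the positive control.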

[12] = test system: Mycobacterium tuberculosis; assay: Antitubercular activity against Mycobacterium tuberculosis H37Ra BSL2 cultured in broth; type: functional
How it was run: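 BSL2 H37Ra broth assay. MIC was taken as the concentration (μM) giving 70% growth inhibition versus control wells.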

CCC(O)Cc1ccc(Nc2nc(C)cs2)cc1 (stereo not drawn)
remaining at 0.5 h, 1 µM [1]: 1% | IC50 [2]: 400 nM

CCCCCCc1ccc(Nc2nc(C)cs2)cc1
IC50 [2]: 50 nM

CCc1ccc(Nc2nc(C)cs2)cc1
remaining at 0.5 h, 1 µM [1]: 0% | IC50 [2]: 120 nM

Cc1csc(Nc2ccc(OCCO)cc2)n1
remaining at 0.5 h, 1 µM [1]: 73% | IC50 [2]: 3190 nM

CCCCc1ccc(Nc2nc(CC(N)=O)cs2)cc1
IC50 [2]: 860 nM

Cc1csc(Nc2ccc(C(C)(C)C)cc2)n1
remaining at 0.5 h, 1 µM [1]: 0% | IC50 [2]: < 40 nM

Cc1csc(Nc2ccc(COCC(F)(F)F)cc2)n1
remaining at 0.5 h, 1 µM [1]: 1% | IC50 [2]: < 40 nM

Cc1csc(Nc2ccc(C(C)(C)O)cc2)n1
remaining at 0.5 h, 1 µM [1]: 12% | IC50 [2]: 60 nM

CCCCc1ccc(Nc2nc(C(C)(C)C(=O)O)cs2)cc1
AUC/dose (Mus musculus): 1.4 µg·h/mL | half-life [3]: 5 h | clearance [4]: 18 mL/min/kg | IC50 [2]: 140 nM

CCCCc1ccc(Nc2nc(CC(=O)O)c(Cl)s2)cc1
IC50 [5]: 5600 nM | IC50 [6]: 70 nM | IC50 [7]: 54000 nM | AUC/dose (Mus musculus): 6 µg·h/mL | half-life [3]: 1.1 h | IC50 [8]: > 100000 nM | clearance [4]: 5 mL/min/kg | MIC90 [9]: 12.5 µM (≈ 4.06 µg/mL) | IC50 [10]: 6300 nM | IC50 [2]: 70 nM | Activity [11]: inactive | MIC70 [12]: 0.39 µM (≈ 0.127 µg/mL)

CCCCc1ccc(Nc2nc(C)cs2)cc1
IC50 [5]: 12000 nM | IC50 [6]: 40 nM | IC50 [7]: > 100000 nM | IC50 [8]: 47000 nM | MIC90 [9]: 7 µM (≈ 1.72 µg/mL) | remaining at 0.5 h, 1 µM [1]: 1% | IC50 [2]: < 5 nM | Activity [11]: inactive | MIC70 [12]: 0.04 µM (≈ 0.00986 µg/mL)

CCCCCc1ccc(Nc2nc(C)cs2)cc1
remaining at 0.5 h, 1 µM [1]: 3% | IC50 [2]: 40 nM

Cc1csc(Nc2ccc(CCN(C)C)cc2)n1
IC50 [2]: > 20000 nM

CCNCc1ccc(Nc2nc(C)cs2)cc1
remaining at 0.5 h, 1 µM [1]: 0% | IC50 [2]: > 20000 nM

CC(C)(C)c1ccc(Nc2nc(CC(=O)O)cs2)cc1
IC50 [5]: > 100000 nM | IC50 [6]: 70 nM | IC50 [7]: 63000 nM | AUC/dose (Mus musculus): 24.1 µg·h/mL | half-life [3]: 1.1 h | IC50 [8]: > 100000 nM | clearance [4]: 4 mL/min/kg | MIC90 [9]: 6.3 µM (≈ 1.83 µg/mL) | IC50 [10]: 9400 nM | IC50 [2]: 70 nM | Activity [11]: inactive | MIC70 [12]: 0.16 µM (≈ 0.0465 µg/mL)

CCC(C)c1ccc(Nc2nc(C)cs2)cc1 (stereo not drawn)
remaining at 0.5 h, 1 µM [1]: 0% | IC50 [2]: < 40 nM

CO[C@H]1/C=C/O[C@@]2(C)Oc3c(C)c(O)c4c(O)c(c(/C=N/N5CCN(C)CC5)c(O)c4c3C2=O)NC(=O)/C(C)=C\C=C\[C@H](C)[C@H](O)[C@@H](C)[C@@H](O)[C@@H](C)[C@H](OC(C)=O)[C@@H]1C [RIFAMPIN]
IC50 [6]: 30 nM | MIC70 [12]: 0.08 µM (≈ 0.0658 µg/mL)

Cc1csc(Nc2ccc(OC3CCCC3)cc2)n1
remaining at 0.5 h, 1 µM [1]: 10% | IC50 [2]: 70 nM

CCCCc1ccc(Nc2nc(CC(=O)O)c(C)s2)cc1
AUC/dose (Mus musculus): 4.8 µg·h/mL | half-life [3]: 1.1 h | clearance [4]: 7 mL/min/kg | IC50 [2]: 100 nM

CCC(C)c1ccc(Nc2nc(CC(=O)O)cs2)cc1 (racemic)
IC50 [5]: 96000 nM | IC50 [6]: 70 nM | IC50 [7]: > 100000 nM | AUC/dose (Mus musculus): 14.4 µg·h/mL | half-life [3]: 2.8 h | IC50 [8]: > 100000 nM | clearance [4]: 3 mL/min/kg | MIC90 [9]: 6.3 µM (≈ 1.83 µg/mL) | IC50 [10]: 9400 nM | IC50 [2]: 70 nM | Activity [11]: inactive | MIC70 [12]: 0.16 µM (≈ 0.0465 µg/mL)

CCCOc1ccc(Nc2nc(C)cs2)cc1
remaining at 0.5 h, 1 µM [1]: 4% | IC50 [2]: 150 nM

Cc1csc(Nc2ccc(C(C)C)cc2)n1
remaining at 0.5 h, 1 µM [1]: 0% | IC50 [2]: 10 nM

Cc1ccc(Nc2nc(C)cs2)cc1
IC50 [2]: > 20000 nM

CCCCc1ccc(Nc2nc(CC(=O)O)cs2)cc1
IC50 [5]: 17800 nM | IC50 [6]: 150 nM | IC50 [7]: 56000 nM | AUC/dose (Mus musculus): 4.9 µg·h/mL | half-life [3]: 3.1 h | IC50 [8]: 91000 nM | clearance [4]: 5 mL/min/kg | MIC90 [9]: 7.8 µM (≈ 2.27 µg/mL) | IC50 [2]: 150 nM | Activity [11]: inactive | MIC70 [12]: 0.16 µM (≈ 0.0465 µg/mL)

CCCCc1ccc(Nc2nc(C(C)C(=O)O)cs2)cc1 (stereo not drawn)
AUC/dose (Mus musculus): 4.8 µg·h/mL | half-life [3]: 0.9 h | clearance [4]: 4 mL/min/kg | IC50 [2]: 140 nM

O=C(O)Cc1csc(Nc2ccc(OCCC(F)(F)F)cc2)n1
AUC/dose (Mus musculus): 15 µg·h/mL | half-life [3]: 1.6 h | clearance [4]: 1.5 mL/min/kg | IC50 [2]: 270 nM

CCCCc1ccc(Nc2nc(C(=O)O)cs2)cc1
IC50 [2]: > 20000 nM

From ChEMBL document CHEMBL4043143, “2-N-Arylthiazole inhibitors of Mycobacterium tuberculosis” (Bioorg Med Chem Lett, 2017)
